Active and inactive are the calls of the source. The calls are words filed in the database; no cut-off is given here.
Species: Mus musculus
Assay: Percent increase in life span (% ILS) was tested at optimal dose.
Type: functional
Conditions: not given
Procedure, shortened: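 In vivo murine P388 lymphocytic leukemia screen; antitumor effect read as percent increase in life span (% ILS).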

**Q.** How did the ILS turn out when `CC(CO)(CO)NCc1c2c3c(cccc3c3ccccc13)CC2` was run?
**A.** 200%

**Q.** Which ILS does the source give for `CC(CO)(CO)NCc1ccc2c3cccc4cccc(c5cccc1c52)c43.Cl` here?
**A.** 100%

**Q.** `CC(CO)(CO)NCc1cccc2ccc3c4ccccc4ccc3c12` was tested. Which ILS did it give?
**A.** 120%

**Q.** Which ILS does the source give for `CC(CO)(CO)NCc1cc2c3c(cccc3c1)-c1ccccc1-2.Cl` here?
**A.** 105%

**Q.** How did the ILS turn out when `CC(CO)(CO)NCc1ccc2c3c(cccc13)-c1ccccc1-2.Cl` was run?
**A.** 190%

**Q.** How did the ILS turn out when `CC(CO)(CO)NCc1ccc2c3ccccc3c3ccccc3c2c1.Cl` was run?
**A.** 100%

**Q.** Which ILS does the source give for `CC(CO)(CO)NCc1cc2c3ccccc3ccc2c2ccccc12` [CRISNATOL] here?
**A.** 215%

**Q.** With `CC(CO)(CO)NCc1cc2ccc3ccccc3c2c2ccccc12` as the molecule, how does the ILS read?
**A.** 42%

Species: Mus musculus
Assay: Number of animals survived after 60 days; 0/6
Type: functional
Conditions: not given

**Q.** For `CC(CO)(CO)NCc1c2c3c(cccc3c3ccccc13)CC2`, which “No. of animals survived” value is on record?
**A.** 0

**Q.** With `CC(CO)(CO)NCc1cccc2ccc3c4ccccc4ccc3c12` as the molecule, how does the “No. of animals survived” value read?
**A.** 0

Species: Mus musculus
Assay: Number of animals survived after 30 days of treatment; 0/6.
Type: functional
Conditions: not given

**Q.** How did the “No. of animals survived” value turn out when `CC(CO)(CO)NCc1ccc2c3cccc4cccc(c5cccc1c52)c43.Cl` was run?
**A.** 0

**Q.** How did the “No. of animals survived” value turn out when `CC(CO)(CO)NCc1cc2c3c(cccc3c1)-c1ccccc1-2.Cl` was run?
**A.** 0

**Q.** For `CC(CO)(CO)NCc1ccc2c3ccccc3c3ccccc3c2c1.Cl`, which “No. of animals survived” value is on record?
**A.** 0

**Q.** `CC(CO)(CO)NCc1cc2ccc3ccccc3c2c2ccccc12` was tested. Which “No. of animals survived” value did it give?
**A.** 0

Species: Mus musculus
Assay: Percent increase in life span (% ILS) was tested at optimal dose; I indicates inactive
Type: functional, organism-based
Conditions: not given
Procedure, shortened: (§1)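 Preliminary in vivo antitumor screen in mice bearing murine lymphocytic leukemia P388. The read-out is percent increase in life span (% ILS). Highest nontoxic doses used in the assay are reported in parentheses.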

**Q.** How did the ILS turn out when `CC(CO)(CO)NCc1ccc2cc3ccccc3cc2c1.Cl` was run?
**A.** inactive

**Q.** Which ILS does the source give for `CC(CO)(CO)NCc1ccc(-c2ccccc2)cc1.Cl` here?
**A.** inactive

**Q.** How did the ILS turn out when `CC(CO)(CO)NCc1ccc2ccccc2c1.Cl` was run?
**A.** inactive

**Q.** Which ILS does the source give for `CC(CO)(CO)NCc1cc2c3c(ccc4c3c1CCC4)CCC2.Cl` here?
**A.** inactive

**Q.** With `CCCCCCCCCCCCNC(C)(CO)CO.Cl` as the molecule, how does the ILS read?
**A.** inactive

**Q.** Which ILS does the source give for `CC(CO)(CO)NCc1cccc2ccc3ccccc3c12.Cl` here?
**A.** inactive

**Q.** For `CC(CO)(CO)NCc1ccc2c(ccc3c4ccccc4ccc23)c1`, which ILS is on record?
**A.** inactive

**Q.** For `CC(CO)(CO)NCc1ccc(-c2ccccc2)c2ccccc12.Cl`, which ILS is on record?
**A.** inactive

**Q.** For `CC(CO)(CO)NCc1ccc2c(c1)-c1cccc3cccc-2c13.Cl`, which ILS is on record?
**A.** inactive

**Q.** `CC(CO)(CO)NCc1cccc2ccccc12.Cl` was tested. Which ILS did it give?
**A.** inactive

**Q.** Which ILS does the source give for `CC(CO)(CO)NCc1ccc2c(c1)Cc1ccccc1-2.Cl` here?
**A.** inactive

**Q.** How did the ILS turn out when `CC(CO)(CO)NCc1ccccc1.Cl` was run?
**A.** inactive

Species: Mus musculus
Assay: Number of animals survived after 30 days; 6/8
Type: functional
Conditions: not given

**Q.** How did the “No. of animals survived” value turn out when `CC(CO)(CO)NCc1cc2c3ccccc3ccc2c2ccccc12` [CRISNATOL] was run?
**A.** 6

System: P388
Assay: The compound tested for the lethal dose in murine lymphocytic leukemia P388.
Type: ADME
Conditions: mouse

**Q.** How did the LD20 turn out when `CC(CO)(CO)NCc1cc2c3c(cccc3c1)-c1ccccc1-2.Cl` was run?
**A.** 160 mg/kg

**Q.** `CC(CO)(CO)NCc1ccc2c3c(cccc13)-c1ccccc1-2.Cl` was tested. Which LD20 did it give?
**A.** 110 mg/kg

Species: Mus musculus
Assay: Number of animals survived after 30 days
Type: functional
Conditions: not given

**Q.** Which “No. of animals survived” value does the source give for `CC(CO)(CO)NCc1ccc2c3c(cccc13)-c1ccccc1-2.Cl` here?
**A.** 5

System: P388
Assay: Antitumor activity in murine lymphocytic leukemia P388 cells
Type: functional, Mus musculus
Conditions: not given
Procedure, shortened: as §1

**Q.** With `CC(CO)(CO)NCc1ccc2cc3ccccc3cc2c1.Cl` as the molecule, how does the Optimal dose read?
**A.** 250 mg/kg

**Q.** For `CC(CO)(CO)NCc1ccc(-c2ccccc2)cc1.Cl`, which Optimal dose is on record?
**A.** 283 mg/kg

**Q.** For `CC(CO)(CO)NCc1ccc2ccccc2c1.Cl`, which Optimal dose is on record?
**A.** 240 mg/kg

**Q.** For `CC(CO)(CO)NCc1cc2c3c(ccc4c3c1CCC4)CCC2.Cl`, which Optimal dose is on record?
**A.** 151 mg/kg

**Q.** With `CC(CO)(CO)NCc1c2c3c(cccc3c3ccccc13)CC2` as the molecule, how does the Optimal dose read?
**A.** 60 mg/kg

**Q.** With `CC(CO)(CO)NCc1ccc2c3cccc4cccc(c5cccc1c52)c43.Cl` as the molecule, how does the Optimal dose read?
**A.** 350 mg/kg

**Q.** For `CCCCCCCCCCCCNC(C)(CO)CO.Cl`, which Optimal dose is on record?
**A.** 75 mg/kg

**Q.** How did the Optimal dose turn out when `CC(CO)(CO)NCc1cccc2ccc3c4ccccc4ccc3c12` was run?
**A.** 225 mg/kg

**Q.** `CC(CO)(CO)NCc1cccc2ccc3ccccc3c12.Cl` was tested. Which Optimal dose did it give?
**A.** 269 mg/kg

**Q.** With `CC(CO)(CO)NCc1cc2c3c(cccc3c1)-c1ccccc1-2.Cl` as the molecule, how does the Optimal dose read?
**A.** 160 mg/kg

**Q.** How did the Optimal dose turn out when `CC(CO)(CO)NCc1ccc2c(ccc3c4ccccc4ccc23)c1` was run?
**A.** 450 mg/kg

**Q.** How did the Optimal dose turn out when `CC(CO)(CO)NCc1ccc(-c2ccccc2)c2ccccc12.Cl` was run?
**A.** 175 mg/kg

**Q.** For `CC(CO)(CO)NCc1ccc2c(c1)-c1cccc3cccc-2c13.Cl`, which Optimal dose is on record?
**A.** 150 mg/kg

**Q.** With `CC(CO)(CO)NCc1cccc2ccccc12.Cl` as the molecule, how does the Optimal dose read?
**A.** 180 mg/kg

**Q.** How did the Optimal dose turn out when `CC(CO)(CO)NCc1ccc2c3c(cccc13)-c1ccccc1-2.Cl` was run?
**A.** 105 mg/kg

**Q.** With `CC(CO)(CO)NCc1ccc2c3ccccc3c3ccccc3c2c1.Cl` as the molecule, how does the Optimal dose read?
**A.** 85 mg/kg

**Q.** `CC(CO)(CO)NCc1ccc2c(c1)Cc1ccccc1-2.Cl` was tested. Which Optimal dose did it give?
**A.** 225 mg/kg

**Q.** Which Optimal dose does the source give for `CC(CO)(CO)NCc1cc2c3ccccc3ccc2c2ccccc12` [CRISNATOL] here?
**A.** 120 mg/kg

**Q.** For `CC(CO)(CO)NCc1cc2ccc3ccccc3c2c2ccccc12`, which Optimal dose is on record?
**A.** 7.5 mg/kg

**Q.** With `CC(CO)(CO)NCc1ccccc1.Cl` as the molecule, how does the Optimal dose read?
**A.** 350 mg/kg

System: P388
Assay: Lethal dose in murine lymphocytic leukemia P388 cells
Type: functional, Mus musculus
Conditions: not given

**Q.** With `CC(CO)(CO)NCc1c2c3c(cccc3c3ccccc13)CC2` as the molecule, how does the LD20 read?
**A.** 70 mg/kg

**Q.** For `CC(CO)(CO)NCc1ccc2c3cccc4cccc(c5cccc1c52)c43.Cl`, which LD20 is on record?
**A.** 425 mg/kg

**Q.** With `CC(CO)(CO)NCc1cccc2ccc3c4ccccc4ccc3c12` as the molecule, how does the LD20 read?
**A.** 225 mg/kg

**Q.** `CC(CO)(CO)NCc1ccc2c(ccc3c4ccccc4ccc23)c1` was tested. Which LD20 did it give?
**A.** 450 mg/kg

**Q.** How did the LD20 turn out when `CC(CO)(CO)NCc1ccc2c3ccccc3c3ccccc3c2c1.Cl` was run?
**A.** 85 mg/kg

**Q.** For `CC(CO)(CO)NCc1cc2c3ccccc3ccc2c2ccccc12` [CRISNATOL], which LD20 is on record?
**A.** 120 mg/kg

**Q.** Which LD20 does the source give for `CC(CO)(CO)NCc1cc2ccc3ccccc3c2c2ccccc12` here?
**A.** 15 mg/kg

Species: Mus musculus
Assay: Number of animals survived after 60 days; 3/6
Type: functional
Conditions: not given

**Q.** Which “No. of animals survived” value does the source give for `CC(CO)(CO)NCc1ccc2c3c(cccc13)-c1ccccc1-2.Cl` here?
**A.** 3

**Q.** How did the “No. of animals survived” value turn out when `CC(CO)(CO)NCc1cc2c3ccccc3ccc2c2ccccc12` [CRISNATOL] was run?
**A.** 3

Species: Mus musculus
Assay: Number of animals survived after 30 days; 3/6
Type: functional
Conditions: not given

**Q.** For `CC(CO)(CO)NCc1c2c3c(cccc3c3ccccc13)CC2`, which “No. of animals survived” value is on record?
**A.** 3

System: P388
Assay: The compound tested for the highest non-toxic dose in murine lymphocytic leukemia P388.
Type: functional, Mus musculus
Conditions: not given
Procedure, shortened: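 In vivo murine P388 lymphocytic leukemia screen; the value reported is the highest nontoxic dose used in the assay.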

**Q.** How did the Highest non-toxic dose turn out when `CC(CO)(CO)NCc1ccc2cc3ccccc3cc2c1.Cl` was run?
**A.** 250 mg/kg

**Q.** For `CC(CO)(CO)NCc1ccc(-c2ccccc2)cc1.Cl`, which Highest non-toxic dose is on record?
**A.** 283 mg/kg

**Q.** How did the Highest non-toxic dose turn out when `CC(CO)(CO)NCc1ccc2ccccc2c1.Cl` was run?
**A.** 240 mg/kg

**Q.** Which Highest non-toxic dose does the source give for `CC(CO)(CO)NCc1cc2c3c(ccc4c3c1CCC4)CCC2.Cl` here?
**A.** 151 mg/kg

**Q.** `CCCCCCCCCCCCNC(C)(CO)CO.Cl` was tested. Which Highest non-toxic dose did it give?
**A.** 75 mg/kg

**Q.** For `CC(CO)(CO)NCc1cccc2ccc3ccccc3c12.Cl`, which Highest non-toxic dose is on record?
**A.** 269 mg/kg

**Q.** `CC(CO)(CO)NCc1ccc(-c2ccccc2)c2ccccc12.Cl` was tested. Which Highest non-toxic dose did it give?
**A.** 175 mg/kg

**Q.** Which Highest non-toxic dose does the source give for `CC(CO)(CO)NCc1ccc2c(c1)-c1cccc3cccc-2c13.Cl` here?
**A.** 166 mg/kg

**Q.** Which Highest non-toxic dose does the source give for `CC(CO)(CO)NCc1cccc2ccccc12.Cl` here?
**A.** 180 mg/kg

**Q.** Which Highest non-toxic dose does the source give for `CC(CO)(CO)NCc1ccc2c(c1)Cc1ccccc1-2.Cl` here?
**A.** 225 mg/kg

**Q.** For `CC(CO)(CO)NCc1ccccc1.Cl`, which Highest non-toxic dose is on record?
**A.** 350 mg/kg

Species: Mus musculus
Assay: Number of animals survived after 30 days; 1/6
Type: functional
Conditions: not given

**Q.** Which “No. of animals survived” value does the source give for `CC(CO)(CO)NCc1cccc2ccc3c4ccccc4ccc3c12` here?
**A.** 1

Reference: ChEMBL document CHEMBL1125275, “2-[(arylmethyl) amino]-2-methyl-1,3-propanediol DNA intercalators. An examination of the effects of aromatic ring variation on antitumor activity and DNA binding” (J Med Chem, 1991)
